The values below come from ChEMBL document CHEMBL3867429, “Euphorbesulins A-P, Structurally Diverse Diterpenoids from Euphorbia esula” (J Nat Prod, 2016).

This test deals with Plasmodium falciparum. Put plainly: Antimalarial activity against chloroquine-resistant Plasmodium falciparum Dd2 after 72 hrs by SYBR green-based fluorescence assay. It counts as functional. Conditions: Dd2, 72 h. A digest of the protocol: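 Growth-inhibition assay of the chloroquine-resistant P. falciparum Dd2 strain over 72 h, read by SYBR Green fluorescence and run under a slightly modified published protocol. Artemisinin served as positive control.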

What is called IC50 is the concentration that inhibits the measured activity by half. Lower therefore signals greater potency in that assay. Take `C=C1[C@H](OC(=O)c2ccccc2)[C@@H](OC(C)=O)[C@@H](OC(C)=O)C(C)(C)/C=C/[C@H](C)C(=O)[C@@]2(OC(C)=O)C[C@H](C)[C@H](OC(C)=O)[C@@H]2[C@H]1OC(=O)c1ccccc1`: half-maximal inhibition (IC50) required 0.12 µM.
The molecule `C=C1[C@H](OC(C)=O)[C@@H](OC(C)=O)[C@@H](OC(C)=O)C(C)(C)/C=C/[C@H](C)C(=O)[C@]2(O)[C@H]([C@@H](OC(C)=O)[C@@H](C)[C@H]2OC(C)=O)[C@H]1OC(=O)c1ccccc1` displayed an IC50 of over 5 µM.
Molecule `C=C1C[C@]2(O)C(=O)C(C)(C)C[C@H]2[C@@](C)(O)C(=O)[C@@]2(O)C[C@H](C)[C@H](OC(=O)c3ccccc3)[C@@H]2[C@H]1OC(C)=O` showed an IC50 of over 5 µM.
In the case of `C[C@@H]1CC[C@H]2[C@@H](C)C(=O)O[C@@H]3O[C@@]4(C)CC[C@@H]1[C@]32OO4` [ARTEMISININ], the midpoint of inhibition, the IC50, lay at 0.007 µM.
Then `C=C1[C@H](OC(=O)c2ccccc2)[C@@H](O)[C@@H](OC(C)=O)C(C)(C)/C=C/[C@H](C)C(=O)[C@@]2(OC(C)=O)C[C@@](C)(OC(C)=O)[C@H](OC(C)=O)[C@@H]2[C@H]1OC(C)=O`, with over 10 µM.
In the case of `C=C1[C@H](OC(C)=O)[C@@H](OC(C)=O)[C@@H](OC(C)=O)C(C)(C)/C=C/[C@H](C)C(=O)[C@]2(OC(C)=O)[C@H]([C@@H](OC(C)=O)[C@@H](C)[C@H]2O)[C@H]1OC(=O)c1ccccc1` it was over 5 µM.
Then `C=C1[C@H](OC(C)=O)[C@@H](OC(C)=O)[C@@H](OC(C)=O)C(C)(C)/C=C/[C@H](C)C(=O)[C@@]2(OC(C)=O)C[C@@](C)(OC(C)=O)[C@H](OC(=O)c3ccccc3)[C@@H]2[C@H]1OC(C)=O`, with over 5 µM; and `C=C1C[C@]2(O)C(=O)C(C)(C)C[C@H]2[C@@](C)(O)C(=O)[C@@]2(O)C[C@H](C)[C@H](OC(=O)c3ccccc3)[C@@H]2[C@H]1OC(=O)[C@H](C)C(C)C`, with 2.41 µM.
`C=C1[C@H](OC(=O)c2ccccc2)[C@@H](O)[C@@H](OC(C)=O)C(C)(C)/C=C/[C@H](C)C(=O)[C@@]2(OC(C)=O)C[C@H](C)[C@H](OC(C)=O)[C@@H]2[C@H]1OC(C)=O` had an IC50 of over 5 µM.
The molecule `C=C1[C@H](OC(=O)c2ccccc2)[C@@H](OC(C)=O)[C@@H](OC(C)=O)C(C)(C)/C=C/[C@H](C)C(=O)[C@]2(OC(C)=O)[C@H]([C@@H](OC(C)=O)[C@](C)(O)[C@H]2O)[C@H]1OC(=O)c1ccccc1` had an IC50 of over 5 µM.
Regarding `C=C1C[C@]2(O)C(=O)C(C)(C)C[C@H]2[C@@](C)(O)C(=O)[C@@]2(O)C[C@H](C)[C@H](OC(=O)c3ccccc3)[C@@H]2[C@H]1OC(=O)c1ccccc1`, the IC50 was over 5 µM.
Then `C=C1[C@H](OC(C)=O)[C@@H](OC(C)=O)[C@@H](OC(C)=O)C(C)(C)/C=C/[C@H](C)C(=O)[C@]2(OC(C)=O)[C@H]([C@@H](OC(=O)c3ccccc3)[C@@H](C)[C@H]2O)[C@H]1OC(C)=O`, with over 5 µM.
